Data taken from the EternaBench riboswitch data.

Test system: MS2 coat protein
Test: apparent Kd, MS2 coat protein; higher = weaker binding; RNA-MaP array; FMN 200 µM where present
Outline: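 Stalled E. coli RNA polymerase produced the designs on Illumina sequencing-chip clusters. SNAP-549-labelled MS2 coat protein was added from 0.7 or 1.5 nM, doubling to 3 µM, without and then with constant ligand, in 100 mM Tris-HCl pH 7.5, 80 mM KCl, 4 mM MgCl2, BSA, DTT, yeast tRNA and Tween-20. The apparent Kd is the median of filtered per-cluster fits of green signal normalised to red-channel RNA signal and control-cluster median Fmax.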

[1] = designed as: OFF switch for flavin mononucleotide, no ligand
[2] = ligand present: flavin mononucleotide, designed as: OFF switch for flavin mononucleotide
[3] = designed as: ON switch for flavin mononucleotide, no ligand
[4] = ligand present: flavin mononucleotide, designed as: ON switch for flavin mononucleotide

Sequence	apparent Kd [1] [nM]	apparent Kd [2] [nM]	apparent Kd [3] [nM]	apparent Kd [4] [nM]
AUACAUGAGGAUCACCCAUGUUACUGGGUCUUAAUAGAACGUAGAAGGAUGAUAUUAUAAAUAACAUAGGAUAUACAAUAUUGU	132	64.2	–	–
GCUAUUGAUGUAGGAUAUGAUAUAGAAACUAUGUCAGAAGGACAUGAGGAUCACCCAUGUCAAUGGAUGGAGAGAAGAGAUGGC	28	30.7	–	–
AGUAUGCAGCAGGAUAUCGAUCCGCAGUAUGAUCGAGAAGGGCUGACAUGAGGAUCACCCAUGUGCGUCCUAGG	40.1	167	–	–
AAGAAACAUGAGGAUCACCCAUGUGAGGAUAUACGAUGCUAAGCGUAAGCUUAGUAUCGUAGAAGGCACAAAGG	131	311	–	–
CUCAUGUGAGGAUAUCAGUAGUAAAAAAAUAAAAUUACUACUGAGAAGGCACAUGAGGAUCACCCAUGUGCAAA	95.9	105	–	–
GCAUAUGUCGUCUACAUGAGGAUCACCCAUGUUGAUAAACAUGAGGAUAUUGAUAAGAAUUGUAUCGAGAAGGUAUGUAGGUGC	–	–	258	347
GGGCACAUCGGAGGAUAUCAUGUAAAUACAUGAGGAUCACCCAUGUCGAUGGAGACAUCGGAGAUUGAGAAGGCCGAUGUACCG	–	–	191	9.02
GUGGUCAGACAUGAGGAUCACCCAUGUGGAAUAAAUAACAGACAGGAUAUCAAAUAUAGGAUAUAUGAGAAGGGUCGAUUGGUG	–	–	99.5	84.3
CAUAUCGUACGAGGAUAUAUGAGUCCUACAUGAGGAUCACCCAUGUAGGUGAUCUAACGAGAUUAGUAGAAGGCGUACGAUAUG	–	–	14.1	7.85
AAAAAACAUGAGGAUCACCCAUGUAAGGAUAUGCUAAAAAAAAAAAAAAAAAAAAAAUGCAGAAGGUACAAAAA	63.6	78.2	–	–
AAUUAUUUUUGAGGAUAUGGUGGUGAAACACCACCAGAAGGCGAAAUAAACAUGAGGAUCACCCAUGUGAGCCUGAUGCUUAUG	21.1	55.8	–	–
UCAGUCAUGUAAGGAUAUGCAGCCGUUUCGGCUGCAGAAGGUACUAUAAUUACAUGAGGAUCACCCAUGUUAUAAAAUUUAUAU	–	–	52.5	19.9
UCAUAACAUGAGGAUCACCCAUGUGAGGAUAUGAUACUAUGUACUUCGGUACAUAGUAUCAGAAGGCACAUACU	85	316	–	–
ACAUGAGGAUCACCCAUGUUAUCCGGGACUUCAAUUGUUUCUAGAAGGCUGUUUACUUGUUAGUCAGAGGAUAUAGAAUCAAAU	10.7	11.4	–	–
UUGGACGUCGUAGGAUAUGUAGGAUAUACCUACAUGAGGAUCACCCAUGUUGACAUGGAAGAAGGACAGAAGGACGAUGUCCAU	–	–	439	153
GGGAUGUGAGGAUAUACAUGAACUAUCCACUGUGCUGGGCCACAUGAGGAUCACCCAUGUAGAAGGUACGCCCA	66.2	168	–	–
GCAGCUAAUGCAGGAUAUCAGCACGUGUAGUGCUGAGAAGGGCACAUGAGGAUCACCCAUGUGAUCAAUUAAUGUUAAUGCUGC	18.1	57.5	–	–
AGUGUCAUUUAGAAGGCCUCAUGACAUGAGGAUCACCCAUGUUAUCAUGGGAGGAUAUGGAUGAUAUAGCUACGUUUCGUAGCA	–	–	233	78.2
AACAGUAUAGGAUAUACAUGAGGAUCACCCAUGUGAGAAUUAAGUGGCGUACCACUAAGUAGAAGGAUACUGGA	50.8	222	–	–

Sequence	apparent Kd [1] [nM]	apparent Kd [2] [nM]	apparent Kd [3] [nM]	apparent Kd [4] [nM]
GUUUUCGCAUGAGGAUAUGCUCGCAUUUCAAGAGCAGAAGGUAUGUCUUUAGACAUGAGGAUCACCCAUGUAUUUAUCAUUGAA	–	–	101	26.2
GACUGCUGAGGAUAUACAUGAGGAUCACCCAUGUGCUUCAGCUACGAAAGUAGCAUUGGUAGAAGGUAGUAGUC	12.4	22.4	–	–
GCAGCUAAUGCAGGAUAUCAGCACGUGUAGUGCUGAGAAGGGCACAUGAGGAUCACCCAUGUGAUCAAUUAAUCUUAAUGCUGC	17.3	54.5	–	–
AAUAACAGAGGAUAUACUGUUUUAUGUGUUUAUUAUUUUGAACAUGAGGAUCACCCAUGUAGAAGGCUGAAUGA	32.7	31.5	–	–
GAUCAACAUGAGGAUCACCCAUGUGAGGAUAUGUAUCAUAGAUCUUCGGAUCUAUGAUACAGAAGGCAUGUGAA	76.1	101	–	–
AGUGUCAUCGAGAAGGCCUCAACAUGAGGAUCACCCAUGUUGUAAAAUGGGAGGAUAUCGAUGAUACAGCUACGUUUCGUAGCA	–	–	11.3	4.88
AGAAACUACGAGAAGGACAUGUGGUCCUUCAGUUACAUGAGGAUCACCCAUGUAGGAUAUAAAAGUUUCAGGAUCGUGAGAUCA	6.78	7.1	–	–
UUAGGUCGAAACAUGAGGAUCACCCAUGUGUUAUAAUUAAUAUAGGAUAUGUUUAUACUUUUUGGGCAGAAGGAUGAUAUUGCU	–	–	21.2	17.9
CAGUACUGAGGAUAUACAUGAGGAUCACCCAUGUGUCCCUGCUAGGAAACUAGCAAUAGUAGAAGGCAGUACUG	17.7	199	–	–
CUGAUGUUAGGAUAUCAGGCCGUGCGCGAAGGCGGGCAGCAUGAGAAGGAACAUGAGGAUCACCCAUGUGACGA	27.2	67.8	–	–
UACAUGAGGAUCACCCAUGUUUUGUCGUGUAUGGUAUUUAUCUAGGAUAUCAUUUUAUCUAGUUAUGAGAAGGAGAAUAUUAAU	36.6	29.9	–	–
AGCUGGUGACAGCAAGAAACUUCACAUGAGGAUCACCCAUGUAGAAGGCUGUACGGUUACCGUACAGAGGAUAUACAUGAAAAG	9.49	26.8	–	–
GCAGCAUAUGCAGGAUAUCAGCACGUGUAGUGCUGAGAAGGGCACAUGAGGAUCACCCAUGUGAUCAAUUAAUAUUUAUGCUGC	7.98	24.8	–	–
CGUAUGUGAGGAUAUGACAAUGGUAUCUUCGGAUACCAUUGUCAGAAGGUACAUGAGGAUCACCCAUGUAGAUC	27.1	59.9	–	–
GCUAGGAAUGUCAGGAUAUGCAGAACCUUGGUUCUGCAGAAGGGACAUGAGGAUCACCCAUGUGCUAACCUAGC	29.6	113	–	–
AUACCACGAGGAUAUCGUCUCUCCCACAUGAGGAUCACCCAUGUUAUCCAUGUUUCGUUUCGAGAAGGCGUGGGUU	83.2	70.2	–	–
ACAUACAUUCGAGGAUAUCGGUGAUUAAUUUUACGAGAAGGCGAUAUAAGAUAUAAUAUUUUAGACAUGAGGAUCACCCAUGUA	–	–	25.5	22.9
UUUGCAUUCCGAGGAUAUUCAUUUAAUGACUUCACAUGAGGAUCACCCAUGUGGCGCUUGCGCCGGGAGAAGGCGGUUUGCUUU	–	–	25.6	24.1
AGGCGAGUAGGAUAUGCGUUUUUACGGGAAAGCUGGAUGAUACAUGAGGAUCACCCAUGUAGAAGGGCUCUGAA	20.6	16	–	–

Sequence	apparent Kd [1] [nM]	apparent Kd [2] [nM]	apparent Kd [3] [nM]	apparent Kd [4] [nM]
AUUAAACAUGAGGAUCACCCAUGUCAACAAAGUCGAGGAUAUGGGCAAAUAAAAUAAGAACCAGAAGGCGACUAAU	–	–	22.8	16
GUGCUUAUCGAAGGAUAUGGUUACAUGAGGAUCACCCAUGUUAUGCUUGGUUACUUGUUUAGUUUCCAGAAGGUCGAUUAGUUG	75.5	170	–	–
UAGAUACAUGAGGAUCACCCAUGUGAGGAUAUCGUUUGUACUAAUCUUUUAGUAUUUUCGAGAAGGCACAUAUA	73.9	183	–	–
ACGACGAAAGUCGAACGAUGUAGCAGAAGGACAUGAGGAUCACCCAUGUCAGCUGUGAAAACCAUGUAGGAUAUGCUACAUCGA	38.5	291	–	–
UCAAGUAUGUAGGAUAUCGAUGUCUGCGGACAUCGAGAAGGACGUACAUGAGGAUCACCCAUGUAACUUGCAUG	107	79.4	–	–
GGAUCCUGGGUCAGGAUAUGCUGACAGCUUUGUCAGCAGAAGGGACAUGAGGAUCACCCAUGUGCUCGGUUUUG	10.1	18.1	–	–
UAUAUGUCAGGAUAUUAGUUGUGUUAGAAUUUAACUUCUGCUGAGAAGGGACAUGAGGAUCACCCAUGUUCCUC	15.9	21.2	–	–
GGGUACAUCGGAGGAUAUCAUGUAAAUACAUGAGGAUCACCCAUGUCGAUGGAAACAUCGGAGAUUGAGAAGGCCGAUGUACCG	–	–	9.76	5.01
AAAUAGCGAGGAUAUACAUGAGGAUCACCCAUGUGGACUGAUGUCGCAUGAUUCAGUGGUAGAAGGUGCUCAAA	90.4	127	–	–
GGUGCACGCACAGGAUAUCCGGCGGCGCUCGUCGGAGAAGGGUGACAUGAGGAUCACCCAUGUACGUGCAACUCAGUUUGAGUG	–	–	42.5	33.9
AUAGCUCCCUAGAAGGGCCAACCAGUAUUCCAUCAGGUAUUUGCGGUAGGUAGGAUAUGGGACAUGAGGAUCACCCAUGUGUAG	–	–	35.8	25.8
CUAACACAUGAGGAUCACCCAUGUGAGGAUAUGCGUACGUUGUCCGUAGGCGACGUGCGCAGAAGGCGCUUGGU	55.8	62.8	–	–
UCAUCGGCAGGAUAUACGAAAGGAGAACUUCUGCGCAAGAUACAUGAGGAUCACCCAUGUAGAAGGGUCGUAUG	27.8	88.7	–	–
GGAUAGCACAGAGGAUAUACGUGCUAGAGAUACUAGCAAAAUUUCCUCACAUGAGGAUCACCCAUGUAGAAGGCUGUCCUAUCG	4.44	5.5	–	–
GGUUAUUGCAAGGAUAUGCUUUUUUUUUAUUUUGCAGAAGGUGCAACAUGAGGAUCACCCAUGUUGGAGGGUUU	21.7	31.9	–	–
UAAAUACAUGAGGAUCACCCAUGUCAAAAGACAUGAGGAUAUGUACAGACUUCGGUCUGUACAGAAGGCAUGAAUA	–	–	652	46.7
GCAGGUCGUGUGAGGAUAUCAUAGUUUAGCGGAGAUGAGAAGGCACAUGAGGAUCACCCAUGUCCAUCCUGCCU	36	92.6	–	–
CACCCACAUGAGGAUCACCCAUGUGAGGAUAUGAUACUAUGUACUUCGGUACAUAGUAUCAGAAGGCACAGGUG	32	106	–	–
